Data published in the RNAGym collection of RNA variant scans (doi:10.1126/science.aae0568).
Fewer inactive variants are shown than the library holds.

B1: tRNA (parent)
chain: GUUCCGUUGGCGUAAUGGUAACGCGUCUCCCUCCUAAGGAGAAGACUGCGGGUUCGAGUCCCGUACGGAACG

Variants of: B1
Assay: yeast fitness relative to wild type (ratio to wild type); higher = fitter; tRNA-Arg(CCU), competitive growth, 37 C, YPD
Procedure, shortened: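 The tRNA-Arg(CCU) gene variants were made by chemical synthesis with a 3% per-site mutation rate at 69 sites and inserted at the native genomic locus of Saccharomyces cerevisiae. After pooling, the strains were competed in YPD at 37°C for 24 hours in six parallel replicates. Gene amplicons from the start population and each end population were read by 100-nucleotide paired-end sequencing, and Darwinian fitness relative to wild type was taken from genotype frequency changes. Genotypes needed ≥ 100 starting reads, and estimates < 0.5 were set to 0.5.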

Point of comparison: GUUCCGUUGGCGUAAUGGUAAGCCGUACCCCUCCUAAGGAGAAGACUGCGGGUUCGAGUCCCGUACGGAACG, yeast fitness 0.533. Against it:
- GUUCCGUUGGCGUAAUGGUAAGGCGUCUCCCUCCUAAGGAGAAGACUGCGGGUUCGAGUCCCGUAAGGAACG — higher, 0.704
- GUUCCGUUGGCGUAAUGGUAAGGCGUCUCCCUCCUAAGGAGAAGACUGCGGGUUCGAGUCCCGUACCGAACG — higher, 0.97
- GUUCCGUUGGCGUAAUGGUAAGGCGUCUCCCUCCUAAGAAGAAGACUGCGGGUUCGAGUCCCGUACGGAACG — higher, 0.773
- GUUCCGUUGGCGUAAUGGUAAGGCGUCUCCCUCCUAAGCAGAAGACUGCGGGUUCGAGUCCCGUACGGAACG — higher, 0.823
- GUUCCGUUGGCGUAAUGGUAAGCCGUCUCCCUCCUAAGGAGAAGACUGCCGGUUAGAGUACCGUACGGAACG — lower, ≤ 0.5
- GUUCCGUUGGCGUAAUGGUAAGGCGUCUCCCUCCUAAGGAGAACACUGCGGGUUCGAGUUCCGUACGGAACG — higher, 0.762
- GUUCCGUUGGCGUAAUGGUAAGGCGUCUCCCUCCUAAGGAGAAGACUGCGGCUUCGAGUCCCGUACGCAACG — lower, ≤ 0.5
- GUUCCGUUGGCGUAAUGGUAAGGCGUCUCCCUCCUAAGGAGAAGACUGAGGGUUCCACUACCGUACGGAACG — lower, ≤ 0.5
- GUUCCGUUGGCGUAAUGGUAAGGCGUCUCCCUCCUAAGGAGAAGACUGCGGGUUCGAGUCCAGUACGGAACG — higher, 0.787
- GUUCCGUUGGCGUAAUGGUAAGGCGUCUCCCUCCUAAGGAGAAGACUGCGAGUUCGAGUCCCGUACGGAACG — higher, 0.749
- GUUCCGUUGGCGUAAUGGUAAGGCGUCUCCCUCCUAAGGAGAAGACUGCGCGUUCGAGUCCCGUACGGAACG — higher, 0.738
- GUUCCGUUGGCGUAAUGGUAAGGCGUCUCCCUCCUAAGGAGAACACUGCGGGUUCGAGUCCCGUACGGAACG — higher, 0.942
- GUUCCGUUGGCGUAAUGGUAAGGCGUCUCCCUCCUAAGGAGAAGACUGCGGGUUCGAGUCGCGUACGGAACG — higher, 0.684
- GUUCCGUUGGCGUAAUGGUAAGGCGUCUCCCUCCUAAUGAGUAGACUGCGGGUUCGAGUCCCGUACGGAACG — lower, ≤ 0.5
- GUUCCGUUGGCGUAAUGGUAAGGCGUCUCCCUCCUAAGGAGAAGACUGCGGGUUCGAGUCCCGUAUGGUACG — higher, 0.685
- GUUCCGUUGGCGUAAUGGUAAGGCGUCUCCCUCCUAAGGAGAAGACUGCGGGUUCGAGUCCCGUAUGGCACG — higher, 0.564
- GUUCCGUUGGCGUAAUGGUAAGGCGUCUCCCUCCUAAGGAGAAGACUGCGAGUUCGAGUCCCGUACGGAUCG — higher, 0.665
- GUUCCGUUGGCGUAAUGGUAAGGCGUCUCCCUCCUAACGAGAAGACUGCGGGUUGGAGUCCCGUACGGAACG — lower, ≤ 0.5
- GUUCCGUUGGCGUAAUGGUAAGGCGUCUCCCUCCUAAGGAGAAGACUGCGGGUUCGAGUCCCCUACGUAACG — lower, 0.52
- GUUCCGUUGGCGUAAUGGUAAGGCGUCUCCCUCCUAAGGAGAAGACUGCGCGUUCGAAUCCCGUACGGAACG — lower, ≤ 0.5
- GUUCCGUUGGCGUAAUGGUAAGGCGUCUCCCUCCUAAGGAGAAGAAUGCGGGUUCGAGUCCUAUACGGAACG — higher, 0.651
- GUUCCGUUGGCGUAAUGGUAAGGCGUCUCCCUCCUAAGGAAAAGACUGCGGGUUCGAGUCGCGUACGGAACG — lower, ≤ 0.5
- GUUCCGUUGGCGUAAUGGUAAGGCGUCUCCCUCCUAAGAAGAAGACUGCGGGUUCGAGUCCCGUACGGAGCG — higher, 0.599
- GUUCCGUUGGCGUAAUGGUAAGGCGUCUCCCUCCUAAGGAGAAGAUUGCGGGUUCGAGUCCCGUACGGAACG — higher, 0.929
- GUUCCGUUGGCGUAAUGGUAAGGCCUCUCCCUCCUAGGGAGAAGACUGCGGGUUCGAGUCCCGUUCGGAACG — higher, 0.576
- GUUCCGUUGGCGUAAUGGUAAGGCAUCUCCCUCCUAUGAAGAAGACAGCGGGUUCGAGUCCCGUACGGAACG — lower, ≤ 0.5
- GUUCCGUUGGCGUAAUGGUAAGGCGUCUCCCUCCUAAGGAGAAGACUGCGGAUUUGAGUCCCGUACGGAACG — lower, ≤ 0.5
- GUUCCGUUGGCGUAAUGGUAAGGCGUCUCCCUCCUAAGGAGAAGACUGCGGGUUCGAGUCGUGUACGGAACG — lower, ≤ 0.5
- GUUCCGUUGGCGUAAUGGUAAGGCGUCUCCCUCCUAAGGAGAACACUGCGGGAUCGAGUCCCGUACGGAACG — lower, ≤ 0.5
- GUUCCGUUGGCGUAAUGGUAAGGCGUCUCCCUCCUAAGGAGAAGAUUGCAGGUUCGAGUCCCGUACGGAACG — higher, 0.719
- GUUCCGUUGGCGUAAUGGUAAGGCGUCUCCCUCCUAAGGAGAAGACUGCUGGUUCGGGUCCCGUACGGAACG — lower, ≤ 0.5
- GUUCCGUUGGCGUAAUGGUAAGCCGUACCCCCCCUAAGGAGAAGACUGCGGGUUCGAGUCCCGUACGGAACG — lower, ≤ 0.5
- GUUCCGUUGGCGUAAUGGUAAGCCGUACCCCUCCUAAGGAGAAGACUGCGGGUUCGAGUCCCGUACAGAGCG — lower, ≤ 0.5
- GUUCCGUUGGCGUAAUGGUAAGGCGUCUCCCUCUUAAGGAGAAGAAUGCGGGUUCGAGUCCCGUACGGAACG — lower, ≤ 0.5
- GUUCCGUUGGCGUAAUGGUAAGGCGUCUCCCUCCUAAGGAGAAGACUGCGGGUUUGUGUCCCGUACGGAACG — lower, ≤ 0.5
- GUUCCGUUGGCGUAAUGGUAAGGCGUCUCCCUCCUAAGGAGAAGACUGCGGGUUCGACUCUCGUACGGAACG — higher, 0.616
- GUUCCGUUGGCGUAAUGGUAAGGCGUCUCCCUCCUAAGGAGAAGACUGCGGGUUCGAGUACUGUACGGAACG — higher, 0.589
